The text below walks through data of ChEMBL document CHEMBL1123784, “Quantitative structure-activity relationship of triazine-antifolate inhibition of Leishmania dihydrofolate reductase and cell growth” (J Med Chem, 1987).

Experiment [1] concerns the target Bifunctional dihydrofolate reductase-thymidylate synthase (Leishmania major, UniProt P07382). Briefly: Inhibition of dihydrofolate reductase (DHFR) from Leishmania major. The following applies: read-out: Log 1/Ki (converted).
The test system of the next experiment is Leishmania major. Briefly: Growth inhibition against Leishmania major promastigotes in culture. The following applies: read-out: Log 1/EC50 (converted). The class given is functional, organism-based. The essentials:
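Seeded at 5 × 10⁶ cells/mL with four to six inhibitor concentrations spanning the I50. Coulter-counted daily for 5 days or until out of log phase. EC50 = concentration halving growth rate versus drug-free medium, from log dose vs percent growth plot.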

Sequence of Bifunctional dihydrofolate reductase-thymidylate synthase (P07382 whole entry): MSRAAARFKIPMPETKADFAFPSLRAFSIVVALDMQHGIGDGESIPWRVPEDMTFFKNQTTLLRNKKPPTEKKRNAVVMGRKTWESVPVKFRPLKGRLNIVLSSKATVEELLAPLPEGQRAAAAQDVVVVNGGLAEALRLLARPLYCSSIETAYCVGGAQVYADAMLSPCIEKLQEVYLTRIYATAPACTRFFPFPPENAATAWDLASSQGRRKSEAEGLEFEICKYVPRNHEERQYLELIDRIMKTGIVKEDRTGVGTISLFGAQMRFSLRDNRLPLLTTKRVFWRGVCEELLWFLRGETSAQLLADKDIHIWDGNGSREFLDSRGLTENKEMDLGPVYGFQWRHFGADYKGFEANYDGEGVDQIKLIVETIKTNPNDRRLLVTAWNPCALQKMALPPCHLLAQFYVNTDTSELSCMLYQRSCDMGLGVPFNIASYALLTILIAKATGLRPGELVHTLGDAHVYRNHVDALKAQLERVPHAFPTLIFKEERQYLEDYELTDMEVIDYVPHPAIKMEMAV

For `CC1(C)N=C(N)N=C(N)N1c1cccc(C#N)c1`, the Ki in experiment [1] was 6030 nM.
Consider `CC(=O)Nc1cccc(OCc2cccc(N3C(N)=NC(N)=NC3(C)C)c2)c1`, for which the Ki in experiment [1] is 75.9 nM.
Turning to `CCOC(=O)c1cccc(N2C(N)=NC(N)=NC2(C)C)c1`, the Ki in experiment [1] is 112000 nM.
Same read-out and setting: with `CC1(C)N=C(N)N=C(N)N1c1cccc([N+](=O)[O-])c1` the figure was 10000 nM; with `CC1(C)N=C(N)N=C(N)N1c1ccccc1`, 12600 nM; with `CC1(C)N=C(N)N=C(N)N1c1cccc(C(O)c2ccccc2)c1` (stereo not drawn), 42700 nM.
Still for that read-out and setting: with `CC1(C)N=C(N)N=C(N)N1c1cccc(C(F)(F)F)c1` the figure was 2190 nM.
`Cc1cccc(OCc2cccc(N3C(N)=NC(N)=NC3(C)C)c2)c1`: the EC50 in the experiment on Leishmania major was 219000 nM. The Ki in experiment [1] is 427 nM.
`CN(Cc1cnc2nc(N)nc(N)c2n1)c1ccc(C(=O)N[C@@H](CCC(=O)O)C(=O)O)cc1` [METHOTREXATE]: in the experiment with Leishmania major, the EC50 was 1000 nM.
As for `CC1(C)N=C(N)N=C(N)N1c1cccc(C(N)=O)c1`, in experiment [1], the Ki was 117000 nM.
For `CCOc1cccc(N2C(N)=NC(N)=NC2(C)C)c1`, the Ki in experiment [1] is 38000 nM.
As to `CCCCCCOc1cccc(N2C(N)=NC(N)=NC2(C)C)c1`, the Ki in experiment [1] was 3980 nM.
The same measure, in the same setting: under `CC1(C)N=C(N)N=C(N)N1c1cccc(Cl)c1` stands 1200 nM; under `CC1(C)N=C(N)N=C(N)N1c1cccc(OCc2ccccc2)c1`, 1910 nM.
Take `CCCCCCCCCCCOc1cccc(N2C(N)=NC(N)=NC2(C)C)c1`: in experiment [1], the Ki is 977 nM.
On to `CC1(C)N=C(N)N=C(N)N1c1cccc(OCCCCOc2cccc(C(F)(F)F)c2)c1`, for which the Ki in experiment [1] was 75.9 nM.
For the compound `CC1(C)N=C(N)N=C(N)N1c1cccc(CNc2ccc(Cl)cc2)c1`, the EC50 in the experiment on Leishmania major was 263000 nM. For the same compound, the Ki in experiment [1] is 661 nM.
Consider `CC1(C)N=C(N)N=C(N)N1c1cccc(CSc2ccccc2)c1`, for which the Ki in experiment [1] was 407 nM.
In the case of `COc1cccc(OCc2cccc(N3C(N)=NC(N)=NC3(C)C)c2)c1`, the EC50 in the experiment on Leishmania major was 309000 nM. Further, in experiment [1], the Ki was 151 nM.
In the case of `CC1(C)N=C(N)N=C(N)N1c1cccc(S(N)(=O)=O)c1`, the Ki in experiment [1] was 363000 nM.
Same read-out and setting: under `CC1(C)N=C(N)N=C(N)N1c1cccc(CNc2ccc(S(N)(=O)=O)cc2)c1` stands 759 nM.
With `CC1(C)N=C(N)N=C(N)N1c1cccc(SCc2ccc(Cl)cc2)c1`, the EC50 in the experiment with Leishmania major is 60300 nM. Besides, the Ki in experiment [1] is 110 nM.
With `CCCCCCCCCOc1cccc(N2C(N)=NC(N)=NC2(C)C)c1`, the Ki in experiment [1] is 302 nM.
On to `CC1(C)N=C(N)N=C(N)N1c1cccc(COc2cc(Cl)c(Cl)cc2Cl)c1`, for which the EC50 in the experiment on Leishmania major is 25100 nM. For the same compound, the Ki in experiment [1] is 69.2 nM.
Take `CC1(C)N=C(N)N=C(N)N1c1cccc(COc2cccc(NC(N)=O)c2)c1`: in experiment [1], the Ki is 91.2 nM.
As for `CC1(C)N=C(N)N=C(N)N1c1cccc(COc2cccc(C#N)c2)c1`, the Ki in experiment [1] was 178 nM.
In the case of `CC1(C)N=C(N)N=C(N)N1c1cccc(COc2cccc(-c3ccccc3)c2)c1`, the EC50 in the experiment with Leishmania major was 22900 nM. In addition, the Ki in experiment [1] was 17 nM.
As for `CC1(C)N=C(N)N=C(N)N1c1cccc(O)c1`, the Ki in experiment [1] was 53700 nM.
Turning to `CCc1cccc(N2C(N)=NC(N)=NC2(C)C)c1`, the Ki in experiment [1] is 1950 nM.
In the case of `CC1(C)N=C(N)N=C(N)N1c1cccc(OCCOc2cccc(C(F)(F)F)c2)c1`, the EC50 in the experiment on Leishmania major was 126000 nM. For the same compound, in experiment [1], the Ki was 251 nM.
Take `CCCCCCCCCCCCc1cccc(N2C(N)=NC(N)=NC2(C)C)c1`: the EC50 in the experiment with Leishmania major is 7940 nM. The Ki in experiment [1] was 72.4 nM.
As to `CC1(C)N=C(N)N=C(N)N1c1cccc(COc2cccc3ccccc23)c1`, the EC50 in the experiment with Leishmania major was 51300 nM. Also, in experiment [1], the Ki is 39.8 nM.
`CC1(C)N=C(N)N=C(N)N1c1cccc(OCC23CC4CC(CC(C4)C2)C3)c1`: the Ki in experiment [1] was 3090 nM.
Same read-out and setting: with `CCCCCCCCCCCCCCOc1cccc(N2C(N)=NC(N)=NC2(C)C)c1` the figure was 5890 nM.
In the case of `CCc1cccc(OCc2cccc(N3C(N)=NC(N)=NC3(C)C)c2)c1`, the Ki in experiment [1] is 126 nM.
As for `CC1(C)N=C(N)N=C(N)N1c1cccc(SCc2ccccc2)c1`, in experiment [1], the Ki is 224 nM.
The same measure, in the same setting: under `COc1cccc(N2C(N)=NC(N)=NC2(C)C)c1` stands 22900 nM; under `CC(=O)c1cccc(N2C(N)=NC(N)=NC2(C)C)c1`, 39800 nM.
As for `CC(C)c1cccc(OCc2cccc(N3C(N)=NC(N)=NC3(C)C)c2)c1`, the EC50 in the experiment with Leishmania major is 57500 nM. The Ki in experiment [1] was 174 nM.
For the compound `CC1(C)N=C(N)N=C(N)N1c1cccc(C[Se]c2ccccc2)c1`, in experiment [1], the Ki was 275 nM.
The same measure, in the same setting: with `CC1(C)N=C(N)N=C(N)N1c1cccc(COc2cccc(CO)c2)c1` the figure was 646 nM.
As to `CCCCCCCCCc1cccc(N2C(N)=NC(N)=NC2(C)C)c1`, in the experiment on Leishmania major, the EC50 is 8510 nM. For the same compound, the Ki in experiment [1] was 20.9 nM.
As for `CCCCCc1ccc(OCc2cccc(N3C(N)=NC(N)=NC3(C)C)c2)cc1`, the Ki in experiment [1] is 339 nM.
For `CC(C)(C)c1cccc(N2C(N)=NC(N)=NC2(C)C)c1`, the Ki in experiment [1] is 5750 nM.
`CC1(C)N=C(N)N=C(N)N1c1cccc(CNc2cc(C(N)=O)cc(C(N)=O)c2)c1`: the EC50 in the experiment with Leishmania major was 501000 nM. Besides, the Ki in experiment [1] was 513 nM.
Regarding `CC1(C)N=C(N)N=C(N)N1c1cccc(COc2cccc(Cl)c2)c1`, the Ki in experiment [1] is 224 nM.
